Laboratory results published in ChEMBL document CHEMBL1141693, “Discovery of benzoylpiperazines as a novel class of potent and selective GlyT1 inhibitors” (Bioorg Med Chem Lett, 2008).
≈ marks a conversion by molar mass, not a printed value. Calls of active or inactive are those of the source. The rule behind the calls is not given here.

Key:
[1] = Aqueous solubility in phosphate buffer at pH 6.5 by lyophilization solubility assay; type: physicochemical
Summary of the method: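 Aqueous solubility was measured at pH 6.5 in a lyophilization solubility assay.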

[2] = target: T1, Sodium- and chloride-dependent glycine transporter 1 (Homo sapiens, UniProt P48067); test: Inhibition of [3H]glycine uptake at human glycine transporter 1 expressed in CHO cells by scintillation counter; type: cell-based
T1 sequence (P48067 whole entry): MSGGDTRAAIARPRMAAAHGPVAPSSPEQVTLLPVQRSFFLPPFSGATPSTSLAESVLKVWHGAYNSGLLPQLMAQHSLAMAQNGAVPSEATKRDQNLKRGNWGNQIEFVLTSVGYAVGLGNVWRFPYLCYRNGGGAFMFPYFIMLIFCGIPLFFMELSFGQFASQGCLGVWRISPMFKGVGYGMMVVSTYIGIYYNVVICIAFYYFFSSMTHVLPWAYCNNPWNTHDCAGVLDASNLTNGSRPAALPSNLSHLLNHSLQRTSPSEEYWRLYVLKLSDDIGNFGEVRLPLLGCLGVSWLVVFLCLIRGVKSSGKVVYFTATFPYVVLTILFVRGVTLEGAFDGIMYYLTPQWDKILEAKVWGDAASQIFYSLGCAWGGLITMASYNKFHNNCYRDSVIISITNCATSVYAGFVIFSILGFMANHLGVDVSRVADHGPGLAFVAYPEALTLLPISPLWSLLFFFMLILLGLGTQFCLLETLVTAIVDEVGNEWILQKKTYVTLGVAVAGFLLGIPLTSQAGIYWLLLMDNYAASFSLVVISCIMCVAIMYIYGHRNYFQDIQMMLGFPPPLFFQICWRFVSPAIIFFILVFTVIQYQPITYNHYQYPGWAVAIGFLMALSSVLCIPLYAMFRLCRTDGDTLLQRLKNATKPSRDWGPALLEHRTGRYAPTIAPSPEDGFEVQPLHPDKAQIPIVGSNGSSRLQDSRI

[3] = target: T2, Sodium- and chloride-dependent glycine transporter 2 (Homo sapiens, UniProt Q9Y345); test: Inhibition of [3H]glycine uptake at human glycine transporter 2 expressed in CHO cells by scintillation counter; type: cell-based
T2 sequence (Q9Y345 whole entry): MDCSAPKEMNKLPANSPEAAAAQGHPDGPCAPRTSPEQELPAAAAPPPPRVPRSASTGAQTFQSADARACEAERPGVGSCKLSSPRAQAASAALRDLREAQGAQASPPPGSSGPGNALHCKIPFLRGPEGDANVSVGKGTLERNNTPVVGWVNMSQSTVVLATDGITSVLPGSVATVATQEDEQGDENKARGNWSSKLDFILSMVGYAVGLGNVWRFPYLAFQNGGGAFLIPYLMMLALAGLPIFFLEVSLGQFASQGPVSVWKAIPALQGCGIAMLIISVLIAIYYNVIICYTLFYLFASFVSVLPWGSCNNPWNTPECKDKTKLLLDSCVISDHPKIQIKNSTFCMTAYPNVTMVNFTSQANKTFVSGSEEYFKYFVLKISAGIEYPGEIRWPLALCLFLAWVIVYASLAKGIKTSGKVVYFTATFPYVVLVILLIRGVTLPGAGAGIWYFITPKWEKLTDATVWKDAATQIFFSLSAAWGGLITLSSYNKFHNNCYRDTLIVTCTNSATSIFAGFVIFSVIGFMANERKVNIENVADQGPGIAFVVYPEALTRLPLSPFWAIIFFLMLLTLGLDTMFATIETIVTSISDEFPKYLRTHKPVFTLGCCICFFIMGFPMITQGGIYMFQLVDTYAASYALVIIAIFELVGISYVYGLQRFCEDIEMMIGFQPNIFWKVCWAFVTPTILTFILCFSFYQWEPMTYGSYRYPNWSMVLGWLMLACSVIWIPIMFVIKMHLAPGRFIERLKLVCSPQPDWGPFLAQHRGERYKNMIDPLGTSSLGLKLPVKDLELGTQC
Summary of the method: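 [³H]-glycine uptake inhibition in cells transfected with human GlyT2 cDNA. EC50 is the average of at least two independent experiments.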

Homo sapiens = organism: Homo sapiens; test: Selectivity ratio of IC50 for human glycine transporter 2 to IC50 for human glycine transporter 1
Summary of the method: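 [³H]-glycine uptake inhibition in cells transfected with human GlyT1 or human GlyT2 cDNA. Each EC50 is the average of at least two independent experiments. Selectivity is the ratio of GlyT2 EC50 to GlyT1 EC50.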

[4] = target: T3, Catechol O-methyltransferase (Homo sapiens) (UniProt P21964); test: Inhibition of catechol-O-methyl transferase at 10 uM
T3 sequence (whole entry): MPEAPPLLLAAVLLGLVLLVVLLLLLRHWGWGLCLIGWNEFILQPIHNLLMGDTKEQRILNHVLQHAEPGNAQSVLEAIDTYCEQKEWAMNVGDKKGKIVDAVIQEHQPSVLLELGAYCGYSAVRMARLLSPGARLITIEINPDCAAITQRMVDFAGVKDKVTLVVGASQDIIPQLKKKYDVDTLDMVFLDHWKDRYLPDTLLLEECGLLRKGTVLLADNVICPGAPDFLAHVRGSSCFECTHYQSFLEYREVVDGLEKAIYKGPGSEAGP
Summary of the method: (§1)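 Run within an outsourced CEREP selectivity screen of 80 targets (transmembrane and soluble receptors, enzymes, ion channels, monoamine transporters). The compound was tested at a single concentration and the read-out was percent inhibition of each target.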

Liver microsomes [5] = test: Metabolic stability in human liver microsomes assessed as intrinsic clearance per […] of protein; type: ADME, Microsome
Summary of the method: (§2)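 Intrinsic clearance measured in liver microsomes from rat, mouse or human, expressed per mg microsomal protein.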

[6] = target: Acetylcholinesterase (Homo sapiens) (UniProt P22303); test: Inhibition of acetylcholinesterase at 10 uM; summary of the method: as §1
[7] = Membrane permeability by PAMPA; type: ADME; conditions: read-out: permeability
Summary of the method: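 PAMPA artificial-membrane permeation, reported as the permeation constant Pe in 10^-6 cm/s.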

Liver microsomes [8] = test: Metabolic stability in rat liver microsomes assessed as intrinsic clearance per […] of protein; type: ADME, Microsome; summary of the method: as §2
MAO-A = target: T4, MAO-A (Homo sapiens, UniProt P21397); test: Inhibition of MAOA at 10 uM
T4 sequence (P21397 whole entry): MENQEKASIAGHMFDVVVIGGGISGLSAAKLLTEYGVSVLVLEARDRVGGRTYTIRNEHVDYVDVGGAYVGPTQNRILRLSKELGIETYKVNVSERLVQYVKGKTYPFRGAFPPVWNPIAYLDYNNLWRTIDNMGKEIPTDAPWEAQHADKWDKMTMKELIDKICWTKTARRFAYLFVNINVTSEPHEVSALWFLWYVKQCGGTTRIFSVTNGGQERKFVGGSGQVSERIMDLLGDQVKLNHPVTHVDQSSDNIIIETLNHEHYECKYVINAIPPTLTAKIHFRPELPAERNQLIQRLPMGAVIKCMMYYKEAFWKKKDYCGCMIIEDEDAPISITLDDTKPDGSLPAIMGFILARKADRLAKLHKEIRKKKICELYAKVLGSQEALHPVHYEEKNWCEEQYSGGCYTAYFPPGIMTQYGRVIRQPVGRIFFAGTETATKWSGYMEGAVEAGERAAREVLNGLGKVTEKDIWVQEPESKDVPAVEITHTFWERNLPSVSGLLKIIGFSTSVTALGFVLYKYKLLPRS
Summary of the method: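 CEREP selectivity screen across a panel of 80 targets (receptors, enzymes, ion channels, monoamine transporters). Percent inhibition was read at a single test concentration.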

[9] = Inhibition of phosphodiesterase at 10 uM
Summary of the method: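 CEREP selectivity panel of 80 targets: transmembrane and soluble receptors, enzymes, ion channels and monoamine transporters. Single test concentration of 10 µM; read-out is percent inhibition.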

[10] = Metabolic stability in mouse liver microsomes assessed as intrinsic clearance per […] of protein; type: ADME, Microsome; summary of the method: as §2
[11] = Cmax in mouse brain at 10 mg/kg, po; type: ADME, organism-based; design: dose 10 mg/kg, route oral
[12] = Fraction unbound in mouse plasma at 10 mg/kg, po; type: ADME, organism-based; design: dose 10 mg/kg, route oral
[13] = target: T5, Sodium- and chloride-dependent glycine transporter 2 (Homo sapiens) (UniProt Q9Y345); test: Inhibition of [3H]glycine uptake at human glycine transporter 2 expressed in CHO cells at 30 uM by scintillation counter; type: cell-based
T5 sequence (whole entry): T2 sequence (Q9Y345 whole entry)

[14] = Cmax in mouse plasma at 10 mg/kg, po; type: ADME, organism-based; design: dose 10 mg/kg, route oral
[15] = Ratio of drug level in brain to plasma in mouse at 10 mg/kg, po; type: ADME, organism-based; design: dose 10 mg/kg, route oral; conditions: read-out: BPR
Summary of the method: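 Mouse pharmacokinetics after a 10 mg/kg oral dose. Brain/plasma ratio taken from brain Cmax (ng/g) and plasma Cmax (ng/mL). Values are the average of two independent experiments.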

Cytochrome P450 2D6 = Cytochrome P450 2D6 (Homo sapiens, UniProt P10635); test: Inhibition of CYP2D6; type: ADME
[16] = Half life in mouse at 10 mg/kg, po; type: ADME, organism-based; design: dose 10 mg/kg, route oral; conditions: in vivo
[17] = Volume of distribution at steady state in mouse at 2 mg/kg, iv; type: ADME, organism-based; design: dose 2 mg/kg, route intravenous; conditions: in vivo, read-out: Vdss
[18] = Clearance in mouse at 2 mg/kg, iv; type: ADME, organism-based; design: dose 2 mg/kg, route intravenous; conditions: in vivo
[19] = Oral bioavailability in mouse at 10 mg/kg; type: ADME, organism-based; conditions: in vivo

Cytochrome P450 2D6, sequence (P10635 whole entry): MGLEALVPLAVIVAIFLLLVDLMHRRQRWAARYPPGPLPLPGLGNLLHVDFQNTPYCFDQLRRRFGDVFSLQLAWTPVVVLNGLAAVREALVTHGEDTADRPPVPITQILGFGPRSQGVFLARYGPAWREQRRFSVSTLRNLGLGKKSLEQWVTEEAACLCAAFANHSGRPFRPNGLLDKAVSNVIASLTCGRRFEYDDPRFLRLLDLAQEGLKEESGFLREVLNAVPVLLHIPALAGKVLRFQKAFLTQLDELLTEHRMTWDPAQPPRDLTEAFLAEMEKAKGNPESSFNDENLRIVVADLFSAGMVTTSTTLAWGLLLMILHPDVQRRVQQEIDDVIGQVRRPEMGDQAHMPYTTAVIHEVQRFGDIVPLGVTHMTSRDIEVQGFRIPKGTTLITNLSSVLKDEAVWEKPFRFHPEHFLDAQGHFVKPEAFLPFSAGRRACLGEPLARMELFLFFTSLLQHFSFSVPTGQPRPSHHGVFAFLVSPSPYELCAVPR
Acetylcholinesterase (Homo sapiens), sequence (P22303 whole entry): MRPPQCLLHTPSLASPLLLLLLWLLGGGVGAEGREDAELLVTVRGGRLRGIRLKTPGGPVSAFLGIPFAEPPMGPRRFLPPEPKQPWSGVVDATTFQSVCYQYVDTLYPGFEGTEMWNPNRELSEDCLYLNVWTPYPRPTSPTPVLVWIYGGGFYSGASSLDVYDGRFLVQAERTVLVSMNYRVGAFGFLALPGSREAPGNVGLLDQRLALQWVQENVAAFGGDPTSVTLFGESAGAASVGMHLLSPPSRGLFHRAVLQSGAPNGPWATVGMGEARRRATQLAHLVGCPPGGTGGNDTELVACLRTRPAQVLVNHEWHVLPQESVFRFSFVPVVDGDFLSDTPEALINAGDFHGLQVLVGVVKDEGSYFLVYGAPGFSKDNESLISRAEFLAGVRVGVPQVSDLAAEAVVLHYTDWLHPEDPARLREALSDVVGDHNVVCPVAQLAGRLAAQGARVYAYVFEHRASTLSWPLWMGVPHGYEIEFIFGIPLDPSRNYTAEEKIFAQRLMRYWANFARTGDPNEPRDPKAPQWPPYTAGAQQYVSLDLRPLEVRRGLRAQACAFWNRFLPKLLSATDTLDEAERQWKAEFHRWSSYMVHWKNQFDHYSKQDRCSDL

Work on `CC(=O)c1ccc(N2CCN(C(=O)c3cc(S(C)(=O)=O)ccc3N3CCOCC3)CC2)c(F)c1` yielded a solubility [1] of 30 µg/mL (≈ 61.3 µM), an EC50 [2] of 70 nM and an EC50 [3] of over 30000 nM. For the same molecule, the Ratio EC50 (Homo sapiens) was over 417, the inhibition [4] was under 20% and the clearance (Liver microsomes [5]) was 26 µL/min/mg. The inhibition [6] was under 20%, the Papp [7] was 3.1 ×10⁻⁶ cm/s and the clearance (Liver microsomes [8]) was 40 µL/min/mg. It also gave an inhibition at 10 µM (MAO-A) of under 20% and an inhibition [9] of under 20%.
Work on `CS(=O)(=O)c1ccc(OCC2CC2)c(C(=O)N2CCN(c3ccc(C#N)cc3F)CC2)c1` yielded a clearance [10] of 9 µL/min/mg, a solubility [1] of 31 µg/mL (≈ 67.8 µM) and an EC50 [2] of 16 nM. For the same molecule, the Cmax [11] was 373 ng/g, the fraction unbound [12] was 0.12 and the Activity [13] was “inactive”. For the same molecule, the Cmax [14] was 3880 ng/mL, the clearance (Liver microsomes [5]) was 4 µL/min/mg and the Kp [15] was 0.1. It also gave a Papp [7] of 3.2 ×10⁻⁶ cm/s, an IC50 (Cytochrome P450 2D6) of over 29100 nM and a half-life [16] of 5.8 h. The Vd [17] was 2.8 L/kg, the clearance [18] was 9.5 mL/min/kg and the bioavailability [19] was 100%.
